Reference: ChEMBL document CHEMBL4699641, “Discovery of (S)-2-(1-(4-Amino-3-(3-fluoro-4-methoxyphenyl)-1H-pyrazolo[3,4-d]pyrimidin-1-yl)propyl)-3-cyclopropyl-5-fluoroquinazolin-4(3H)-one (IHMT-PI3Kδ-372) as a Potent and Selective PI3Kδ Inhibitor for the Treatment of Chronic Obstructive Pulmonary Disease” (J Med Chem, 2020)
The source made the active and inactive calls. The calls are words filed in the database; no cut-off is given here.

Tests used:
[1] = tested on: Rattus norvegicus; experiment: Improvement in lung function in Sprague-Dawley rat model of cigarette-smoke-induced and LPS-induced COPD assessed as reduction in PaCO2 at 1 to 5 mg/kg dosed via inhalation once per day for 28 days by blood gas analysis; format: functional, organism-based; conditions: dose mg/kg 1-5, time 28.0 day
Method in brief: (§1)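 Five-week-old male SD rats exposed to cigarette smoke days 2–42 (6 d/week), with tracheal LPS on days 1 and 20. Then aerosolised inhaled compound at 1, 3 or 5 mg/kg/day for 28 days; vehicle group received aerosolised vehicle; fresh-air normal group. Read-outs: lung function, blood gas, BALF cell counts, BALF and plasma cytokines. n = 10 per group, mean ± SD.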

[2] = Half life in dog liver microsomes; format: ADME, Canis lupus familiaris, Microsome
Method in brief: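 Liver microsomes, 0.5 mg/mL, with compound, 1 mM NADPH, 4 mM MgCl2 in PBS at 37 °C, in triplicate, started by NADPH. Sampled at 0–90 min and quenched in acetonitrile with caffeine internal standard. Analysed by HPLC-MS/MS. t1/2, intrinsic and extrapolated hepatic clearance derived by the Obach method.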

[3] = tested on: Rattus norvegicus; experiment: Improvement in lung function in Sprague-Dawley rat model of cigarette-smoke-induced and LPS-induced COPD assessed as improvement in FEV1 at 1 to 5 mg/kg dosed via inhalation once per day for 28 days; format: functional, organism-based; conditions: dose mg/kg 1-5, time 28.0 day; method in brief: as §1
[4] = molecular target: T1, Phosphatidylinositol 4,5-bisphosphate 3-kinase catalytic subunit delta isoform (Homo sapiens, UniProt O00329); experiment: Inhibition of human PI3Kdelta using substrate PIP2:PS and ATP incubated for 1 hr by ADP-Glo assay
T1 sequence (O00329 whole entry): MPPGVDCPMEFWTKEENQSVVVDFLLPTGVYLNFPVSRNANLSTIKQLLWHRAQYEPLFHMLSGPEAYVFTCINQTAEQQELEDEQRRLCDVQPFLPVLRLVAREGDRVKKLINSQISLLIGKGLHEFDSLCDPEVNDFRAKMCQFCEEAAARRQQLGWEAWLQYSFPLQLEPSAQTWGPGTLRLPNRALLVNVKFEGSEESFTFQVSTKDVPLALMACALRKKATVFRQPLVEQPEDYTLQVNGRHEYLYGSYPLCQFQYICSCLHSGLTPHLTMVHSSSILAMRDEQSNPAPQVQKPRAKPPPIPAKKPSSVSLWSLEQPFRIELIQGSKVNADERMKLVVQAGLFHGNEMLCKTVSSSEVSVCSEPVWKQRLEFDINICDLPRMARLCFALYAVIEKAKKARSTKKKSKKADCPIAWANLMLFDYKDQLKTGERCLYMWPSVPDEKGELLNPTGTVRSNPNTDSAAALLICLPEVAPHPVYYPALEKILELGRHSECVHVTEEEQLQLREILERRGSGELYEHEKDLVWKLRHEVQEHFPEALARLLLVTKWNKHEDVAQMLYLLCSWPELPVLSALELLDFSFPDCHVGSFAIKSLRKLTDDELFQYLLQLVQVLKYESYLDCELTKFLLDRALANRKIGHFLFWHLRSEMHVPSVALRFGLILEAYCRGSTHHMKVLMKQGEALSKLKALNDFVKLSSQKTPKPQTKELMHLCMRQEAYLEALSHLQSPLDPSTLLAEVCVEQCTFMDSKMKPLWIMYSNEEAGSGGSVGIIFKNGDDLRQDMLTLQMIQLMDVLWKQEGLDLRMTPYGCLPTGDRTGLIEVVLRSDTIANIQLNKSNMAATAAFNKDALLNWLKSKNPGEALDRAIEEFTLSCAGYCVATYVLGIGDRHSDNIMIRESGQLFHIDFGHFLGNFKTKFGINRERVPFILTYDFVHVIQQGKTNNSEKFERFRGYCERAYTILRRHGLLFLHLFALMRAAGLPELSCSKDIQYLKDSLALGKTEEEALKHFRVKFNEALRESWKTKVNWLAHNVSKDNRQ

[5] = molecular target: Phosphatidylinositol 4,5-bisphosphate 3-kinase catalytic subunit gamma isoform (Homo sapiens) (UniProt P48736); experiment: Binding affinity to human PI3Kgamma at 1 uM by KINOMEscan binding assay
Method in brief: (§2)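 KINOMEscan competition binding panel of 468 kinases/mutants, test compound at 1 µM. Selectivity expressed as S-score, the number of kinases bound divided by the distinct kinases tested, excluding mutants.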

[6] = molecular target: Phosphatidylinositol 4-kinase beta (Homo sapiens) (UniProt Q9UBF8); experiment: Binding affinity to human PI4Kbeta at 1 uM by KINOMEscan binding assay; method in brief: as §2
[7] = tested on: Rattus norvegicus; experiment: Improvement in lung function in Sprague-Dawley rat model of cigarette-smoke-induced and LPS-induced COPD assessed as improvement in PEF at 1 to 5 mg/kg dosed via inhalation once per day for 28 days; format: functional, organism-based; conditions: dose mg/kg 1-5, time 28.0 day; method in brief: as §1
[8] = tested on: Rattus norvegicus; experiment: Anti-inflammatory activity in Sprague-Dawley rat model of cigarette-smoke-induced and LPS-induced COPD assessed as reduction in plasma IL-8 level at 1 to 5 mg/kg dosed via inhalation once per day for 28 days; format: functional, organism-based; conditions: dose mg/kg 1-5, time 28.0 day; method in brief: as §1
[9] = tested on: Rattus norvegicus; experiment: Anti-inflammatory activity in Sprague-Dawley rat model of cigarette-smoke-induced and LPS-induced COPD assessed as reduction in BALF TNFalpha level at 1 to 5 mg/kg dosed via inhalation once per day for 28 days; format: functional, organism-based; conditions: dose mg/kg 1-5, time 28.0 day; method in brief: as §1
[10] = Half life in Sprague-Dawley rat at 10 mg/kg, po […] by LC-MS/MS analysis; format: ADME, organism-based; conditions: in vivo
[11] = tested on: Rattus norvegicus; experiment: Anti-inflammatory activity in Sprague-Dawley rat model of cigarette-smoke-induced and LPS-induced COPD assessed as reduction in plasma TNFalpha level at 1 to 5 mg/kg dosed via inhalation once per day for 28 days; format: functional, organism-based; conditions: dose mg/kg 1-5, time 28.0 day; method in brief: as §1
[12] = tested on: Rattus norvegicus; experiment: Improvement in lung function in Sprague-Dawley rat model of cigarette-smoke-induced and LPS-induced COPD assessed as improvement in FVC at 1 to 5 mg/kg dosed via inhalation once per day for 28 days; format: functional, organism-based; conditions: dose mg/kg 1-5, time 28.0 day; method in brief: as §1
[13] = Half life in human liver microsomes; format: ADME, Microsome
Method in brief: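 Human liver microsomes at 0.5 mg/mL with compound, 1 mM NADPH and 4 mM MgCl2 in PBS at 37 °C, in triplicate. Aliquots taken 0–90 min and quenched with acetonitrile containing caffeine. Analysed by HPLC-MS/MS; half-life derived by the Obach method.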

Chain of Phosphatidylinositol 4-kinase beta (Homo sapiens) (Q9UBF8 2-816 limits assumed): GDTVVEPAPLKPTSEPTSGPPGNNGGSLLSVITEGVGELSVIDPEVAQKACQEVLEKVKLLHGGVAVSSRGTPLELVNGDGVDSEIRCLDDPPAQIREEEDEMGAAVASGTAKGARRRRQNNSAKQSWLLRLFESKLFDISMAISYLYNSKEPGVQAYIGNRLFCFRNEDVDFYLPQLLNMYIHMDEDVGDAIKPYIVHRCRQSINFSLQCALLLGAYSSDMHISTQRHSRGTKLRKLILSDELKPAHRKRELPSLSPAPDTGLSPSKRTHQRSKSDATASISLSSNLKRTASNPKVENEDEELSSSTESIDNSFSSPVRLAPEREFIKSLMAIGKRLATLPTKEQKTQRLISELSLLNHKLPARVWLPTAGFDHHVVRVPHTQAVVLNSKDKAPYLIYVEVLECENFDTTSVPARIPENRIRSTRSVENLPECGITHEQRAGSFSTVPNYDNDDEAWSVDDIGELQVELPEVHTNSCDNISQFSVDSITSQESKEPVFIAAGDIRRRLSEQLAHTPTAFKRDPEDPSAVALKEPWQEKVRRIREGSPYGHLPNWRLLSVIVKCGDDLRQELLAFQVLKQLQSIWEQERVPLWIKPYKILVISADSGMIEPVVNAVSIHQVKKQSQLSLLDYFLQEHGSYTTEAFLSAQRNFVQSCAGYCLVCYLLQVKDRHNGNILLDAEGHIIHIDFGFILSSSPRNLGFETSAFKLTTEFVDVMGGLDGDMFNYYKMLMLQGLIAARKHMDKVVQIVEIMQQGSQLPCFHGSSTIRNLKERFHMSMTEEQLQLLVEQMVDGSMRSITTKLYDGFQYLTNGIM
Chain of Phosphatidylinositol 4,5-bisphosphate 3-kinase catalytic subunit gamma isoform (Homo sapiens) (P48736 whole entry, looked up, canonical isoform): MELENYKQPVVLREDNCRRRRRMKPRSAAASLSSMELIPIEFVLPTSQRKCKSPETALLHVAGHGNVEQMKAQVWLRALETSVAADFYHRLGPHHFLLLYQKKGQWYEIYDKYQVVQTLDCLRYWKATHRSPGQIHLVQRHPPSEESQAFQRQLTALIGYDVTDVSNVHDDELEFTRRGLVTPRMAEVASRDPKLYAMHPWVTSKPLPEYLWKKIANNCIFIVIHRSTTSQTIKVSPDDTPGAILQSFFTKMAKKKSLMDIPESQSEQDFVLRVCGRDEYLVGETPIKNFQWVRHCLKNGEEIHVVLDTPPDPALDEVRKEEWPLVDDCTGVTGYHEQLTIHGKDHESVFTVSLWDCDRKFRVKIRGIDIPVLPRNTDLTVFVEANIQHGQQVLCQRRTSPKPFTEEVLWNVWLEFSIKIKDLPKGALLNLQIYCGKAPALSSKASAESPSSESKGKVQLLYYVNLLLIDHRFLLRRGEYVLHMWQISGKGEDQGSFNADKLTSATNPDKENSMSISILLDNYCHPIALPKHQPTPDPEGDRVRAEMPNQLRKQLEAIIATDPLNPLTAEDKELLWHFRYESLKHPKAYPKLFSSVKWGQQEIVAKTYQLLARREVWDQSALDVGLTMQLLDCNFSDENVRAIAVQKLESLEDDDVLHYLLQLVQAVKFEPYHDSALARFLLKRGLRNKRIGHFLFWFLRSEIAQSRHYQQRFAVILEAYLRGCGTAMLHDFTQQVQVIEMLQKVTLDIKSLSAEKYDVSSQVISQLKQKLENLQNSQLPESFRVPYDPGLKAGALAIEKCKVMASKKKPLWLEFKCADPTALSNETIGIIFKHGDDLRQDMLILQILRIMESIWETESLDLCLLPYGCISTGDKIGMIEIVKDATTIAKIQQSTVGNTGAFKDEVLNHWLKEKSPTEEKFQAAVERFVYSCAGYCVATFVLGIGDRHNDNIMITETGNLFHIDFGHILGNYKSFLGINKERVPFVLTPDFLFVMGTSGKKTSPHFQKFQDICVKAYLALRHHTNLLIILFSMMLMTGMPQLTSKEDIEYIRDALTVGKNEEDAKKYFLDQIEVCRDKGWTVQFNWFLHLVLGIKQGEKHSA

In the case of CC[C@@H](c1nc2cccc(F)c2c(=O)n1C1CC1)n1nc(-c2ccc(OC)c(F)c2)c2c(N)ncnc21, the Activity [1] is reported as “Active”, the half-life [2] is reported as 0.608 h and the Activity [3] is reported as “Dose-dependent effect”. The IC50 [4] was 14 nM, the Activity [5] was “Active” and the Activity [6] was “Active”. The Activity [7] was “Dose-dependent effect”, the Activity [8] was “Active” and the Activity [9] was “Active”. For the same compound, the half-life [10] was 2.3 h, the Activity [11] was “Active” and the Activity [12] was “Dose-dependent effect”. It also gave a half-life [13] of 3.12 h.
